Reference: PMC8667933 (Journal of Enzyme Inhibition and Medicinal Chemistry, 2021)
One block for each compound: values may come before it.

How the values were obtained:
[1] = tested on: MCF-7 and MDA-MB-231 cells; assay: Transwell migration assay; type: cell-based, human; conditions: 24 h
MDA-MB-231 [2] = assay: CCK-8 cell viability assay, MDA-MB-231; type: cell-based, human; conditions: for suppression of cell proliferation: MDA-MB-231, 10 μM, CCK-8
Summary of the method: (§1)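 Log-phase cells seeded in 96-well plates and incubated overnight, then exposed to test compound or vehicle. Viability runs: 1, 3 and 10 μM for 24 h and 48 h. IC50: a range of concentrations for 24 h. Proliferation read by CCK-8 per kit procedure. Mean ± SEM of n = 3; two-tailed unpaired t-test vs vehicle.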

ERRα = target: T1, ERRα (Homo sapiens, UniProt P11474); assay: ERRα functional assay: mammalian two-hybrid reporter gene assay; type: cell-based
T1 sequence (P11474 193-421 limits assumed): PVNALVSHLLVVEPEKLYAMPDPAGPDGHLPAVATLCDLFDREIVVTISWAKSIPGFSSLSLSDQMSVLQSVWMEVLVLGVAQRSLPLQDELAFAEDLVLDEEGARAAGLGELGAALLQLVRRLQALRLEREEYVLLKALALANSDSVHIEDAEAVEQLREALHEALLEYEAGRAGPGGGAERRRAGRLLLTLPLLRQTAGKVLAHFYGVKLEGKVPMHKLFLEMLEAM

[3] = tested on: ERRα-regulated target genes (PGC-1α, PDK4, osteopontin, pS2); assay: Quantitative RT-PCR of ERRα-regulated target genes in MDA-MB-231 cells; type: cell-based, human; conditions: high-dose 3 μM, 24 h
Summary of the method: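 MDA-MB-231 cells exposed 24 h to 0.1% DMSO or test compound at 1 or 3 μM. Total RNA isolated with Trizol, reverse-transcribed, and analysed by real-time PCR for PGC-1α, PDK4, osteopontin (SPP1) and pS2 (TFF1) mRNA. Mean ± SEM of n = 3; two-tailed unpaired t-test vs vehicle.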

MCF-7 [4] = assay: CCK-8 cell viability assay, MCF-7; type: cell-based, human; conditions: for suppression of cell proliferation: MCF-7, 10 μM, CCK-8
Summary of the method: as §1

MDA-MB-231 [5] = assay: Colony formation assay, MDA-MB-231; type: cell-based, human
Summary of the method: (§2)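 1 × 10^3 cells/well plated in 6-well plates and cultured overnight. Medium then replaced with vehicle or test compound at 0.3 or 1 μM. Exposure is 7 days per legend and 2 weeks (until colonies visible) per methods. Colonies washed with PBS, fixed in 4% paraformaldehyde, stained 30 min with 0.1% crystal violet, imaged and counted. n = 3, mean ± SEM, unpaired t-test.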

[6] = Body weight and overt toxicity in xenograft mice; type: in vivo, BALB/c nude mice; conditions: 30 mg/kg every other day, intraperitoneally, vs control group
ERRα LBD = target: T2, ERRα LBD (Homo sapiens, UniProt P11474); assay: TR-FRET co-activator assay; type: binding
T2 sequence (P11474 193-421 limits assumed): T1 sequence (P11474 193-421 limits assumed)

[7] = tested on: MDA-MB-231 cells with ERRα knock-down; assay: Viability of MDA-MB-231 cells after ERRα knock-down; type: cell-based, human; conditions: siRNA (legend: shERRα vs shCtrl)
MDA-MB-231 [8] = assay: Transwell invasion assay; type: cell-based, human; conditions: 24 h
MCF-7 [9] = assay: Colony formation assay, MCF-7; type: cell-based, human; conditions: MCF-7, high-dose 1 μM
Summary of the method: as §2

MCF-7 [10] = assay: Transwell invasion assay; type: cell-based, human; conditions: MCF-7, high-dose (3 μM), 24 h
[11] = tested on: MDA-MB-231 xenograft tumour; assay: Breast cancer xenografts in nude mice; type: in vivo, BALB/c nude mice; conditions: 30 mg/kg every other day, intraperitoneally, 30 days
Summary of the method: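 6-week-old BALB/c nude mice were implanted subcutaneously with 2 × 10^6 MDA-MB-231 cells each. Dosing began once tumours averaged >100 mm3: i.p. 30 mg/kg every other day for 30 days in 0.9% saline with 0.5% 2-phenylethanol and 1.5% Tween 80, vehicle-only controls. Tumours measured every 5 days, V = length × width² × 0.5; body weight every 10 days. n = 6, mean ± SEM, two-tailed unpaired t-test vs vehicle.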

HCC-1937 = assay: CCK-8 cell viability assay, HCC-1937; type: cell-based, human; conditions: for suppression of cell proliferation: HCC-1937, 10 μM, CCK-8
Summary of the method: as §1

SMILES: COc1ccc(Oc2ccccc2NS(=O)(=O)c2ccc([N+](=O)[O-])cc2)cc1 [compound 11, N-(2–(4-methoxyphenoxy)phenyl)-4-nitrobenzenesulfonamide]
inhibition of breast cancer cells migration ([1]; 1 μM): moderate inhibition | inhibition of breast cancer cells migration ([1]; high-dose 3 μM): much more potently inhibitory effect | IC50 (MDA-MB-231 [2]; Homo sapiens, MDA-MB-231, 24 h, read-out: IC50, cell proliferation): 9.15 µM | suppression of cell proliferation (MDA-MB-231 [2]; 24 h): 38.9% | suppression of cell proliferation (MDA-MB-231 [2]; 48 h): 44.3% | IC50 (ERRα): 0.8 µM | fold more active than compound 10 (ERRα; ratio of IC50 values, compound 11 vs compound 10): 1.5 fold | PGC-1α, PDK4, osteopontin and pS2 mRNA expression [3]: notably reduced | IC50 (MCF-7 [4]; Homo sapiens, MCF7, 24 h, read-out: IC50, cell proliferation): 15.4 µM | suppression of cell proliferation (MCF-7 [4]; 24 h): 23.5% | suppression of cell proliferation (MCF-7 [4]; 48 h): 37.4% | reduction of the number of colonies (MDA-MB-231 [5]; MDA-MB-231, high-dose 1 μM): 70.3% | number of colonies (MDA-MB-231 [5]; MDA-MB-231, low-dose 0.3 μM): decreased significantly | influence on weight of mice and overt toxicity [6]: no notably compound-related influences on the weight of mice or any other symptoms of overt toxicity | IC50 (ERRα LBD): 0.681 µM | effect of ERRα knock-down on compound-induced anti-proliferation [7]: knock-down of ERRα reduced compound 11 induced anti-proliferation | effect on cell invasion (MDA-MB-231 [8]; MB-231 cells, low-dose (1 μM)): weak effect | reduction in cell invasion (MDA-MB-231 [8]; MDA-MB-231, high-dose (3 μM)): 50.9% | reduction of the number of colonies (MCF-7 [9]): 47.5% | reduction in cell invasion (MCF-7 [10]): 31.5% | tumour growth inhibition ([11]; MDA-MB-231 xenograft): 23.58% | tumour volume at the end of the experiment ([11]; control 1508 mm^3): 1152 mm^3 | suppression of cell proliferation (HCC-1937; 24 h): 31.0% | suppression of cell proliferation (HCC-1937; 48 h): 38.0% | IC50 (HCC-1937; Homo sapiens, HCC1937, 24 h, read-out: IC50, cell proliferation): 14.7 µM

IC50 (ERRα): 1.23 µM | inhibiting activity relative to compound 14 (ERRα; ratio of IC50 values, compound 10 vs compound 14): 1.5 times
SMILES: Cc1ccc(Oc2ccccc2NS(=O)(=O)c2ccc([N+](=O)[O-])cc2)cc1 [compound 10, 4-Nitro-N-(2-(p-tolyloxy)phenyl)benzenesulfonamide]

IC50 (ERRα): 1.61 µM
SMILES: Nc1ccc(S(=O)(=O)Nc2ccccc2Oc2ccc(Cl)cc2)cc1 [compound 13, 4-Amino-N-(2–(4-chlorophenoxy)phenyl)benzenesulfonamide]

IC50 (ERRα): 1.76 µM
SMILES: O=[N+]([O-])c1ccc(S(=O)(=O)Nc2ccccc2Oc2ccccc2)cc1 [compound 8, 4-Nitro-N-(2-phenoxyphenyl)benzenesulfonamide]

IC50 (ERRα): > 10 µM | IC50, inhibition of ERRα transcriptional activity (ERRα; reporter gene assay, HEK 293 T cells, 48 h): inactive
SMILES: COc1ccc(Oc2ccccc2NS(=O)(=O)c2ccc(N)cc2)cc1 [compound 12, 4-Amino-N-(2–(4-methoxyphenoxy)phenyl)benzenesulfonamide]

IC50 (ERRα): 1.88 µM
SMILES: Cc1ccc(Oc2ccccc2NS(=O)(=O)c2ccc(N)cc2)cc1 [compound 14, 4-Amino-N-(2-(p-tolyloxy)phenyl)benzenesulfonamide]

IC50 (ERRα): 2.02 µM
SMILES: O=[N+]([O-])c1ccc(S(=O)(=O)Nc2ccccc2Oc2ccc(Cl)cc2)cc1 [compound 9, N-(2–(4-chlorophenoxy)phenyl)-4-nitrobenzenesulfonamide]
